Laboratory results from ChEMBL document CHEMBL3862029, “Discovery of 8-Membered Ring Sulfonamides as Inhibitors of Oncogenic Mutant Isocitrate Dehydrogenase 1” (ACS Med Chem Lett, 2016).
pEC50, pIC50: −log10 of the molar value. Calls of active or inactive are those of the source. The calls are words filed in the database; no cut-off is given here.

Tests used:
[1] = target: T1, Isocitrate dehydrogenase [NADP] cytoplasmic (Homo sapiens, UniProt O75874, R132H); assay: Inhibition of human C-terminal His8-tagged IDH1-R132H mutant expressed in Escherichia coli Rosetta assessed as inhibition of ketoreductase activity by measuring NADPH consumption preincubated for 60 mins followed by addition of alpha-KG as substrate measured after 50 mins in presence of NADPH and Mg2+ by resazurin based diaphorase-coupled fluorescence assay
In short: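 IDH1-R132H–Mg2+ ketoreductase assay reading NADPH consumption through a diaphorase-coupled fluorescence reaction. Buffer contained 0.01% Tween 20 against aggregation. Primary screen at 15 μM in duplicate, with positives set at ≥60% inhibition in both replicates. Retests were in 8-point dose.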
Target sequence in this assay (O75874 2-414 R132H limits assumed): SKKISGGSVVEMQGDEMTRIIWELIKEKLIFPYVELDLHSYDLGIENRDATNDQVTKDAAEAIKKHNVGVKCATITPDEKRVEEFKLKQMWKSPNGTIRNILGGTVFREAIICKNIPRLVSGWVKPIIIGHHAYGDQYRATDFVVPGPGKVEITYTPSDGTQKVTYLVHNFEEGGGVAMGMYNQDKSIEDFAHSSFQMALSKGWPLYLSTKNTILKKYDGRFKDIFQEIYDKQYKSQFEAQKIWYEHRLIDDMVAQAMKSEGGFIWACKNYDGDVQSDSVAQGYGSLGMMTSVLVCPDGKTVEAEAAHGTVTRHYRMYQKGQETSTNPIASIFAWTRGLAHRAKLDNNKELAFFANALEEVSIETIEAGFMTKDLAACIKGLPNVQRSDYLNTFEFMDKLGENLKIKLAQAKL

[2] = test system: Isocitrate dehydrogenase [NADP] cytoplasmic (Homo sapiens), O75874 [R132H]; assay: Inhibition of human C-terminal His8-tagged IDH1-R132H mutant expressed in Escherichia coli Rosetta assessed as inhibition of ketoreductase activity by measuring NADPH consumption preincubated for 10 mins followed by addition of NADPH and alpha-KG as substrate by fluorescence method
Chain of Isocitrate dehydrogenase [NADP] cytoplasmic (Homo sapiens), O75874 [R132H] (O75874 whole entry R132H): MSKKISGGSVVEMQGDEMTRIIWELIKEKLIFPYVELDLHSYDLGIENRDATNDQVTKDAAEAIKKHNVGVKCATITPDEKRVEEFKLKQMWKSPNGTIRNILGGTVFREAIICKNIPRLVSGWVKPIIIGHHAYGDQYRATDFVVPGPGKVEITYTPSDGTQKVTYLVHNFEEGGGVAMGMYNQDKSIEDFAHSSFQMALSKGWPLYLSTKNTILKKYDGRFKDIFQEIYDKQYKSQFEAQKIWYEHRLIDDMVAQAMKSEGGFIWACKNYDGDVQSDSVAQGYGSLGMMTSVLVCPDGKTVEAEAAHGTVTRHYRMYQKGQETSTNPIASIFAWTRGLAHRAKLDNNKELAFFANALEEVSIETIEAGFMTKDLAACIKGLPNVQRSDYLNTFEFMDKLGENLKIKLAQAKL
In short: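 Purified IDH1-R132H incubated with α-KG and NADPH; direct kinetic read of falling NADPH fluorescence, run in dose. Enzyme concentration kept below that of the screening assays so inhibitor stays far above enzyme. IC50 values are geometric means of at least three independent experiments.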

[3] = test system: Isocitrate dehydrogenase [NADP] cytoplasmic (Homo sapiens), O75874 [R132H]; assay: (§1) Inhibition of IDH1-R132H mutant (unknown origin) expressed in human HA1EM cells assessed as suppression of R-2HG secretion measured after 72 hrs by LC-MS/MS analysis; assay type: cell-based
In short: (§2)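 HA1E-M cells (HEK-293 derivative) engineered to overexpress IDH1-R132H and release R-2HG into growth media. Compound treatment for 72 h, then R-2HG in conditioned media measured by LC-MS. Values normalized to DMSO-treated controls; EC50 from three independent experiments, each run in triplicate.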

[4] = target: T1, Isocitrate dehydrogenase [NADP] cytoplasmic; assay: as §1; assay type: cell-based; in short: as §2
Target sequence in this assay (O75874 whole entry R132H): as above

SMILES	pIC50 [1]	further results
C[C@H]1CN([C@@H](C)CO)S(=O)(=O)c2ccc(C#Cc3cccc(F)c3)cc2O[C@@H]1CN(C)C(=O)NC1CCCCC1	6.00	–
C[C@@H]1CN([C@@H](C)CO)S(=O)(=O)c2ccc(C#Cc3cccc(F)c3)cc2O[C@H]1CN(C)C(=O)Nc1ccccc1	5.51	–
C#Cc1ccc2c(c1)O[C@@H](CN(C)C(=O)NC1CCCCC1)[C@H](C)CN([C@@H](C)CO)S2(=O)=O	5.11	–
C[C@@H]1CN([C@@H](C)CO)S(=O)(=O)c2ccc(C#Cc3cccc(F)c3)cc2O[C@H]1CN(C)CCC1CCNCC1	5.13	–
C[C@H](CO)N1C[C@H](C)[C@@H](CN(C)C(=O)NC2CCCCC2)Oc2cc(C#Cc3cccc(F)c3)ccc2S1(=O)=O	5.77	–
C[C@@H]1CN([C@@H](C)CO)S(=O)(=O)c2ccc(C#Cc3ccccc3)cc2O[C@H]1CN(C)C(=O)NC1CCCCC1	7.12	–
C[C@@H]1CN([C@@H](C)CO)S(=O)(=O)c2ccc(C#Cc3cccc(F)c3)cc2O[C@H]1CN(C)C(=O)c1ccno1	4.72	–
CCNC(=O)N(C)C[C@@H]1Oc2cc(C#Cc3cccc(F)c3)ccc2S(=O)(=O)N([C@@H](C)CO)C[C@H]1C	5.85	–
C[C@@H]1CN([C@@H](C)CO)S(=O)(=O)c2ccc(-c3cccnc3)cc2O[C@H]1CN(C)C(=O)NC1CCCCC1	5.19	–
C[C@@H]1CN([C@@H](C)CO)S(=O)(=O)c2ccc(C#Cc3ccc(F)c(F)c3)cc2O[C@H]1CN(C)C(=O)NC1CCCCC1	7.55	–
C[C@@H]1CN([C@@H](C)CO)S(=O)(=O)c2ccc(C#Cc3cncnc3)cc2O[C@H]1CN(C)C(=O)NC1CCCCC1	6.49	–
C[C@@H]1CN([C@@H](C)CO)S(=O)(=O)c2ccc(C#Cc3cccc(F)c3)cc2O[C@H]1CN(C)C(=O)OC(C)(C)C	5.80	–
COc1ccc(C#Cc2ccc3c(c2)O[C@@H](CN(C)C(=O)NC2CCCCC2)[C@H](C)CN([C@@H](C)CO)S3(=O)=O)cc1	7.04	–
COc1ccc(OC[C@H](C)N2C[C@@H](C)[C@H](CN(C)C(=O)NC3CCCCC3)Oc3cc(C#Cc4cccnc4)ccc3S2(=O)=O)cc1	7.02	–
C[C@@H]1CN([C@@H](C)CO)S(=O)(=O)c2ccc(C#Cc3ccc(F)cc3)cc2O[C@H]1CN(C)C(=O)NC1CCCCC1	7.43	–
C[C@H](CO)N1C[C@H](C)[C@H](CN(C)C(=O)NC2CCCCC2)Oc2cc(C#Cc3cccc(F)c3)ccc2S1(=O)=O	< 4.70	–
C[C@@H]1CN([C@@H](C)CO)S(=O)(=O)c2ccc(C#Cc3cccnc3)cc2O[C@H]1CN(C)C(=S)NC1CCCCC1	6.80	–
C[C@@H]1CN([C@@H](C)CO)S(=O)(=O)c2ccc(C#Cc3cccc(F)c3)cc2O[C@H]1CN(C)C(=O)C1CCCCC1	6.36	–
C[C@@H]1CN([C@@H](C)CO)S(=O)(=O)c2ccc(C#CBr)cc2O[C@H]1CN(C)C(=O)NC1CCCCC1	< 4.70	–
C[C@@H]1CN([C@@H](C)CN(C)C)S(=O)(=O)c2ccc(C#Cc3ccc(F)cc3)cc2O[C@H]1CN(C)C(=O)NC1CCCCC1	7.49	–
C[C@@H]1CN([C@@H](C)CO)S(=O)(=O)c2ccc(C#Cc3cccnc3)cc2O[C@H]1CCC(=O)NC1CCCCC1	5.04	–
C[C@@H]1CN([C@@H](C)CO)S(=O)(=O)c2ccc(C#Cc3cccc(F)c3)cc2O[C@H]1CN(C)C(=O)NC1CCCC1	7.10	–

SMILES	pIC50 [1]	further results
C[C@@H]1CN([C@@H](C)CO)S(=O)(=O)c2ccc(C#Cc3cncn3C)cc2O[C@H]1CN(C)C(=O)NC1CCCCC1	5.80	–
CCCNC(=O)N(C)C[C@@H]1Oc2cc(C#Cc3cccc(F)c3)ccc2S(=O)(=O)N([C@@H](C)CO)C[C@H]1C	6.26	–
C[C@@H]1CN([C@@H](C)CO)S(=O)(=O)c2ccc(C#CC3CCCCC3)cc2O[C@H]1CN(C)C(=O)NC1CCCCC1	7.05	–
C[C@@H]1CN([C@@H](C)CO)S(=O)(=O)c2ccc(C#Cc3cccc(F)c3)cc2O[C@H]1CN(C)C(=O)CC1CCCCC1	6.44	–
C[C@H]1CN([C@@H](C)CO)S(=O)(=O)c2ccc(C#Cc3cccc(F)c3)cc2O[C@H]1CN(C)C(=O)NC1CCCCC1	5.20	–
C[C@@H]1CN([C@@H](C)CO)S(=O)(=O)c2ccc(C#C[Si](C)(C)C)cc2O[C@H]1CN(C)C(=O)NC1CCCCC1	6.85	–
C[C@@H]1CN([C@@H](C)CO)S(=O)(=O)c2ccc(/C=C/c3ccccc3)cc2O[C@H]1CN(C)C(=O)NC1CCCCC1	6.72	–
C[C@@H]1CN([C@@H](C)CO)S(=O)(=O)c2ccc(C#Cc3cccc(F)c3)cc2O[C@H]1CN(C)C(=O)N(C)C1CCCCC1	5.24	–
C[C@@H]1CN([C@@H](C)CO)S(=O)(=O)c2ccc(C#Cc3cccc(F)c3)cc2O[C@H]1CN(C)C(=O)C1CCOCC1	5.10	–
C[C@@H]1CN([C@@H](C)CO)S(=O)(=O)c2ccc(C#Cc3cccc(F)c3)cc2O[C@@H]1CN(C)C(=O)NC1CCCCC1	5.41	–
C[C@@H]1CN([C@@H](C)CO)S(=O)(=O)c2ccc(C#Cc3cccc(F)c3)cc2O[C@H]1CN(C)C(=O)NCC1CCCCC1	6.80	–
C[C@@H]1CN([C@H](C)CO)S(=O)(=O)c2ccc(C#Cc3cccc(F)c3)cc2O[C@@H]1CN(C)C(=O)NC1CCCCC1	5.28	–
C[C@@H]1CN([C@H](C)CO)S(=O)(=O)c2ccc(C#Cc3cccc(F)c3)cc2O[C@H]1CN(C)C(=O)NC1CCCCC1	6.22	–
Cc1noc(C)c1NC(=O)N(C)C[C@@H]1Oc2cc(C#Cc3cccc(F)c3)ccc2S(=O)(=O)N([C@@H](C)CO)C[C@H]1C	4.96	–
C[C@@H]1CN([C@@H](C)CO)S(=O)(=O)c2ccc(C#Cc3ccc(Cl)cc3)cc2O[C@H]1CN(C)C(=O)NC1CCCCC1	7.25	–
C[C@@H]1CN([C@@H](C)CO)S(=O)(=O)c2ccc(C#Cc3ccc(F)cn3)cc2O[C@H]1CN(C)C(=O)NC1CCCCC1	6.59	–
C[C@@H]1CN([C@@H](C)CO)S(=O)(=O)c2ccc(C#Cc3cccc(F)c3)cc2O[C@H]1CN(C)C(=O)NC1CC1	6.00	–
C[C@@H]1CN([C@@H](C)CO)S(=O)(=O)c2ccc(C#Cc3ccccc3F)cc2O[C@H]1CN(C)C(=O)NC1CCCCC1	7.04	–
Cc1ccccc1C(C(=O)NC1CCCCC1)N(C(=O)Cn1ccnc1C)c1cccc(F)c1 (stereo not given)	–	inhibition [2]: Active; inhibition [3]: Dose-dependent effect; pEC50 [4]: 7.22
C[C@@H]1CN([C@@H](C)CO)S(=O)(=O)c2ccc(C#Cc3cccc(Cl)c3)cc2O[C@H]1CN(C)C(=O)NC1CCCCC1	7.22	–
C[C@@H]1CN([C@@H](C)CO)S(=O)(=O)c2ccc(C#Cc3cccnc3)cc2O[C@H]1CN(C)C(=O)NC1CCCCC1	6.85	–
